Values joined by “and” are separate entries in the source; they are usually repeats but may differ in a detail not shown here. Identical values can stand only once.
Columns and labels:
Format in all cases: functional
Mus musculus [1] = organism: Mus musculus; test: In vitro cytotoxic T-Lymphocyte (CTL) activity relative to interleukin 2 was obtained at a concentration of 10 e -7 M(++++ represents 81 - 100% of interleukin 2)
Method in brief: (§1)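 Splenocytes from 6- to 8-week-old female C57BL/6 and irradiated (3000 rads) DBA/2 mice, 10⁷ cells, were cultured together in RPMI 1640 with 10% FCS. Culture ran 120 h at 37 °C in 5% CO₂, with [³H]thymidine pulse of an aliquot. Percent specific lysis was scaled to IL 2 (taken as 100%) and scored 0 to ++++ in 20% bands.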

Mus musculus [2] = organism: Mus musculus; test: In vitro cytotoxic T-Lymphocyte (CTL) activity relative to interleukin 2 was obtained at a concentration of 10 e -7 M(++ represents 41 - 60% of interleukin 2); method in brief: as §1
Mus musculus [3] = organism: Mus musculus; test: In vitro cytotoxic T-Lymphocyte (CTL) activity relative to interleukin 2 was obtained at a concentration of 10 e -5 M(++ represents 41 - 60% of interleukin 2); method in brief: as §1
Mus musculus [4] = organism: Mus musculus; test: In vitro cytotoxic T-Lymphocyte (CTL) activity relative to interleukin 2 was obtained at a concentration of 10 e -5 M (+ represents 21 - 40% of interleukin 2); method in brief: as §1
Mus musculus [5] = organism: Mus musculus; test: In vitro cytotoxic T-Lymphocyte (CTL) activity relative to interleukin 2 was obtained at a concentration of 10 e -7 M(++ represents 21 - 40% of interleukin 2); details: in the assay text read “+ represents” for “++ represents”; method in brief: as §1
Mus musculus [6] = organism: Mus musculus; test: In vitro cytotoxic T-Lymphocyte (CTL) activity relative to interleukin 2 was obtained at a concentration of 10 e -7 M (++ represents 41 - 60% of interleukin 2); method in brief: as §1
Mus musculus [7] = test: In vivo blood immunophenotyping (CD4+CD45+ cells) assay was performed by injecting 100 mg/Kg of compound intraperitoneally in mice
Method in brief: (§2)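 Female 6- to 8-week-old C57BL/6 mice were dosed ip once daily for one, four or nine consecutive days, drug in physiological saline. For single dosing, groups of seven were used. Blood and spleen cells were ACK-lysed (pH 7.3, 5 min) and PBS-washed, then stained 45 min on ice with FITC/PE surface-marker antibodies. Cells were fixed in 1% paraformaldehyde and read by flow cytometry as relative subset percentages.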

Mus musculus [8] = test: In vivo blood immunophenotyping (CD4+CD45+ cells) assay was performed by injecting 50 mg/Kg of compound intraperitoneally in mice; method in brief: as §2
Mus musculus [9] = test: In vivo immunophenotyping (CD4+ cells) assay was performed by injecting 0 mg/Kg of compound intraperitoneally in mice and blood is collected; method in brief: as §2
Mus musculus [10] = test: In vivo blood immunophenotyping (NK+CD3+ cells) assay was performed by injecting 50 mg/Kg of compound intraperitoneally in mice; method in brief: as §2
Mus musculus [11] = test: In vivo blood immunophenotyping (CD4-CD11b+ cells) assay was performed by injecting 25 mg/Kg of compound intraperitoneally in mice; method in brief: as §2
Mus musculus [12] = test: In vivo spleen immunophenotyping (CD8+CD45+ cells) assay was performed by injecting 100 mg/Kg of compound intraperitoneally in mice; method in brief: as §2
Mus musculus [13] = test: In vivo spleen immunophenotyping (TCR cells) assay was performed by injecting 0 mg/Kg of compound intraperitoneally in mice; method in brief: as §2
Mus musculus [14] = test: In vivo spleen immunophenotyping (TCR cells) assay was performed by injecting 25 mg/Kg of compound intraperitoneally in mice; method in brief: as §2
Mus musculus [15] = test: In vivo blood immunophenotyping (NK+CD3+ cells) assay was performed by injecting 25 mg/Kg of compound intraperitoneally in mice; method in brief: as §2
Mus musculus [16] = test: In vivo blood immunophenotyping (NK+CD3- cells) assay was performed by injecting 50 mg/Kg of compound intraperitoneally in mice; method in brief: as §2
Mus musculus [17] = test: In vivo blood immunophenotyping (NK+CD3+ cells) assay was performed by injecting 0 mg/Kg of compound intraperitoneally in mice; method in brief: as §2
Mus musculus [18] = test: In vivo spleen immunophenotyping (Ly5 cells) assay was performed by injecting 50 mg/Kg of compound intraperitoneally in mice; method in brief: as §2
Mus musculus [19] = test: In vivo spleen immunophenotyping (Ly5 cells) assay was performed by injecting 0 mg/Kg of compound intraperitoneally in mice; method in brief: as §2
Mus musculus [20] = test: In vivo blood immunophenotyping (CD8+CD45+ cells) assay was performed by injecting 50 mg/Kg of compound intraperitoneally in mice; method in brief: as §2
Mus musculus [21] = test: In vivo spleen immunophenotyping (TCR cells) assay was performed by injecting 50 mg/Kg of compound intraperitoneally in mice; method in brief: as §2
Mus musculus [22] = test: In vivo spleen immunophenotyping (CD8+CD45+ cells) assay was performed by injecting 25 mg/Kg of compound intraperitoneally in mice; method in brief: as §2
Mus musculus [23] = test: In vivo immunophenotyping (CD4-CD8- cells) assay was performed by injecting 100 mg/Kg of compound intraperitoneally in mice and blood is collected; method in brief: as §2
Mus musculus [24] = test: In vivo blood immunophenotyping (NK+CD3- cells) assay was performed by injecting 25 mg/Kg of compound intraperitoneally in mice; method in brief: as §2
Mus musculus [25] = test: In vivo blood immunophenotyping (CD4+CD45+ cells) assay was performed by injecting 0 mg/Kg of compound intraperitoneally in mice; method in brief: as §2
Mus musculus [26] = test: In vivo spleen immunophenotyping (Ly5 cells) assay was performed by injecting 25 mg/Kg of compound intraperitoneally in mice; method in brief: as §2
Mus musculus [27] = test: In vivo immunophenotyping (CD4-CD8- cells) assay was performed by injecting 25 mg/Kg of compound intraperitoneally in mice and blood is collected; method in brief: as §2
Mus musculus [28] = test: In vivo blood immunophenotyping (CD4+CD45+ cells) assay was performed by injecting 25 mg/Kg of compound intraperitoneally in mice; method in brief: as §2
Mus musculus [29] = test: In vivo blood immunophenotyping (CD4-CD11b+ cells) assay was performed by injecting 0 mg/Kg of compound intraperitoneally in mice; method in brief: as §2
Mus musculus [30] = test: In vivo blood immunophenotyping (CD4-CD11b+ cells) assay was performed by injecting 50 mg/Kg of compound intraperitoneally in mice; method in brief: as §2
Mus musculus [31] = test: In vivo immunophenotyping (CD4-CD8- cells) assay was performed by injecting 50 mg/Kg of compound intraperitoneally in mice and blood is collected; method in brief: as §2
Mus musculus [32] = test: In vivo blood immunophenotyping (CD8+CD45+ cells) assay was performed by injecting 0 mg/Kg of compound intraperitoneally in mice; method in brief: as §2
Mus musculus [33] = test: In vivo spleen immunophenotyping (CD8+CD45+ cells) assay was performed by injecting 0 mg/Kg of compound intraperitoneally in mice; method in brief: as §2
Mus musculus [34] = test: In vivo immunophenotyping (CD4-CD8- cells) assay was performed by injecting 0 mg/Kg of compound intraperitoneally in mice and blood is collected; method in brief: as §2
Mus musculus [35] = test: In vivo blood immunophenotyping (CD8+CD45+ cells) assay was performed by injecting 25 mg/Kg of compound intraperitoneally in mice; method in brief: as §2
Mus musculus [36] = test: In vivo spleen immunophenotyping (CD8+CD45+ cells) assay was performed by injecting 50 mg/Kg of compound intraperitoneally in mice; method in brief: as §2
Mus musculus [37] = test: In vivo blood immunophenotyping (CD8+CD45+ cells) assay was performed by injecting 100 mg/Kg of compound intraperitoneally in mice; method in brief: as §2
Mus musculus [38] = test: In vivo blood immunophenotyping (NK+CD3- cells) assay was performed by injecting 0 mg/Kg of compound intraperitoneally in mice; method in brief: as §2
Mus musculus [39] = organism: Mus musculus; test: In vitro cytotoxic T-Lymphocyte (CTL) activity relative to interleukin 2 was obtained at a concentration of 10 e -7 M(+ represents 21 - 40% of interleukin 2); method in brief: as §1
Mus musculus [40] = organism: Mus musculus; test: In vitro cytotoxic T-Lymphocyte (CTL) activity relative to interleukin 2 was obtained at a concentration of 10 e -97M(++ represents 41 - 60% of interleukin 2); method in brief: as §1
Mus musculus [41] = organism: Mus musculus; test: In vitro cytotoxic T-Lymphocyte (CTL) activity relative to interleukin 2 was obtained at a concentration of 10 e -9 M(++ represents 41 - 60% of interleukin 2); method in brief: as §1
Mus musculus [42] = organism: Mus musculus; test: In vitro cytotoxic T-Lymphocyte (CTL) activity relative to interleukin 2 was obtained at a concentration of 10 e -5 M(+ represents 21 - 40% of interleukin 2); method in brief: as §1
Mus musculus [43] = organism: Mus musculus; test: In vitro cytotoxic T-Lymphocyte (CTL) activity relative to interleukin 2 was obtained at a concentration of 10 e -7 M(++ +represents 61 - 80% of interleukin 2); method in brief: as §1

N=C(N)NCCCC(NC(=O)OCCCCCn1cnc2c(NN)ncnc21)C(=O)O (single isomer, unassigned)
CTL activity (Mus musculus [1]): ++

N=C(N)NCCC[C@@H](NC(=O)OCCCCCn1cnc2c(O)ncnc21)C(=O)O
CTL activity (Mus musculus [2]): 41 - 60% of interleukin 2

N=C(N)NCCCC(NC(=O)OCCCCCn1cnc2cncnc21)C(=O)O (single isomer, unassigned)
CTL activity (Mus musculus [3]): 41 - 60% of interleukin 2

CN(C)c1ncnc2c1ncn2C[C@H]1CC[C@H](COC(=O)N[C@@H](CCCNC(=N)N)C(=O)O)CC1
CTL activity (Mus musculus [2]): 41 - 60% of interleukin 2

CNc1ncnc2c1ncn2CCCCCOC(=O)NC(CCCNC(=N)N)C(=O)O (single isomer, unassigned)
CTL activity (Mus musculus [4]): 21 - 40% of interleukin 2

N=C(N)NCCC[C@H](NC(=O)OCCCCCn1cnc2c(NC3CC3)ncnc21)C(=O)O
CTL activity (Mus musculus [5]): 21 - 40% of interleukin 2

N=C(N)NCCCC(NC(=O)OCCCCCn1cnc2c(O)ncnc21)C(=O)O (single isomer, unassigned)
CTL activity (Mus musculus [2]): 41 - 60% of interleukin 2

CN(C)c1ncnc2c1ncn2CCCCCNC(=O)OCCCCCn1cnc2c(N(C)C)ncnc21
CTL activity (Mus musculus [2]): 41 - 60% of interleukin 2

CN(C)c1ncnc2c1ncn2CCSCCOC(=O)NC(CCCNC(=N)N)C(=O)O (single isomer, unassigned)
CTL activity (Mus musculus [6]): 41 - 60% of interleukin 2

CN(C)c1ncnc2c1ncn2CCCCCOC(=O)N[C@@H](CCCNC(=N)N)C(=O)O [BCH-1393]
Mean (Mus musculus [7]): 20.6
Mean (Mus musculus [8]): 22.1
Mean (Mus musculus [9]): 20.9 and 8.1
Mean (Mus musculus [10]): 3.25
Mean (Mus musculus [11]): 13.7
Mean (Mus musculus [12]): 9.13
Mean (Mus musculus [13]): 38.9
Mean (Mus musculus [14]): 39.8
Mean (Mus musculus [15]): 5.84
Mean (Mus musculus [16]): 8.14
Mean (Mus musculus [17]): 3.43
Mean (Mus musculus [18]): 50.4
Mean (Mus musculus [19]): 55.5
Mean (Mus musculus [20]): 10.1 and 9.06
Mean (Mus musculus [21]): 45.1
Mean (Mus musculus [22]): 7.46
Mean (Mus musculus [23]): 82.1
Mean (Mus musculus [24]): 5.9
Mean (Mus musculus [25]): 17.5
Mean (Mus musculus [26]): 54.1
Mean (Mus musculus [27]): 70.7
Mean (Mus musculus [28]): 18.5
Mean (Mus musculus [29]): 9.6
Mean (Mus musculus [30]): 9.68
Mean (Mus musculus [31]): 74.7
Mean (Mus musculus [32]): 8.25 and 6.9
Mean (Mus musculus [33]): 7.81
Mean (Mus musculus [34]): 65.9
Mean (Mus musculus [35]): 11.7 and 8.39
Mean (Mus musculus [36]): 8.92
Mean (Mus musculus [37]): 9.96
Mean (Mus musculus [38]): 6.01

CN(C)c1ncnc2c1ncn2CCCCCOC(=O)NCC(=O)O
CTL activity (Mus musculus [39]): 21 - 40% of interleukin 2

CN(C)c1ncnc2c1ncn2CCCCCO
CTL activity (Mus musculus [40]): 41 - 60% of interleukin 2

CN(C)c1ncnc2c1ncn2CCCCOC(=O)N[C@@H](CCCNC(=N)N)C(=O)O
CTL activity (Mus musculus [41]): 41 - 60% of interleukin 2

CN(C)c1ncnc2c1ncn2CCCCCOC(=O)NC(CCCNC(N)=O)C(=O)O (stereo not drawn)
CTL activity (Mus musculus [42]): 21 - 40% of interleukin 2

CN(C)c1ncnc2c1ncn2C[C@H]1CC[C@@H](COC(=O)N[C@@H](CCCNC(=N)N)C(=O)O)CC1
CTL activity (Mus musculus [42]): 21 - 40% of interleukin 2

N=C(N)NCCCC(NC(=O)OCCCCCn1cnc2c(S)ncnc21)C(=O)O (single isomer, unassigned)
CTL activity (Mus musculus [39]): 21 - 40% of interleukin 2

CN(C)c1ncnc2c1ncn2CCCCCOC(=O)CCN
CTL activity (Mus musculus [2]): 41 - 60% of interleukin 2

CC1CN1c1ncnc2c1ncn2CCCCCOC(=O)N[C@@H](CCCNC(=N)N)C(=O)O (stereo partly drawn)
CTL activity (Mus musculus [2]): 41 - 60% of interleukin 2

N=C(N)NCCCC(NC(=O)OCCCCCn1cnc2c(N)ncnc21)C(=O)O (single isomer, unassigned)
CTL activity (Mus musculus [39]): 21 - 40% of interleukin 2
CTL activity (Mus musculus [43]): +

CN(C)c1ncnc2c1ncn2CCCCCCOC(=O)N[C@@H](CCCNC(=N)N)C(=O)O
CTL activity (Mus musculus [2]): 41 - 60% of interleukin 2

N=C(N)NCCC[C@H](NC(=O)OCCCCCn1cnc2c(N3CCC3)ncnc21)C(=O)O
CTL activity (Mus musculus [5]): 21 - 40% of interleukin 2
